Experiments:
[1] = test system: DU-145; assay: Cytotoxicity against human DU145 cells after 48 hrs by neutral red assay; type: functional, cell-based; settings: DU-145, 48 h
Procedure, shortened: (§1)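 Cells kept in DMEM/F12 with 10% FBS and antibiotics at 37° C, 5% CO2:95% air. Plated at 30,000 cells/well and grown 24 h. Compounds diluted in serum-free DMEM/F12 and added (n = 3). Incubated 48 h at 37° C under normoxia. Viability read by neutral red at OD540. % inhibition = 1 - OD540(treated)/OD540(control). Highest concentration tested 30 μM.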

[2] = biological target: T1, Hypoxia inducible factors; HIF-1-alpha, HIF-2-alpha (Homo sapiens, UniProt Q16665+Q99814); assay: Inhibition of hypoxia-induced HIF1 activation in human PC3 cells by reporter gene assay; type: cell-based; settings: pc-3
Procedure, shortened: (§2)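 Luciferase reporter cells (T47D or PC-3) transfected, treated with compound and exposed to hypoxia (1% O2:5% CO2:94% N2). Normoxic comparison at 5% CO2:95% air. Compounds from 10 mM isopropanol stocks, tested up to 30 μM. Luciferase activity measured.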

[3] = test system: MDA-MB-231; assay: Cytotoxicity against human MDA-MB-231 cells after 48 hrs by neutral red assay; type: functional, cell-based; settings: MDA-MB-231, 48 h; procedure, shortened: as §1
[4] = test system: T47D; assay: Cytotoxicity against human T47D cells after 48 hrs by neutral red assay; type: functional, cell-based; procedure, shortened: as §1
[5] = test system: PC-3; assay: Cytotoxicity against human PC-3 cells after 48 hrs by neutral red assay; type: functional, cell-based; settings: PC-3, 48 h; procedure, shortened: as §1
[6] = biological target: T1, Hypoxia inducible factors; HIF-1-alpha, HIF-2-alpha; assay: Inhibition of 1,10 phenanthroline-induced HIF1 activation in human T47D cells by reporter gene assay; type: cell-based
Procedure, shortened: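 Transfected T47D luciferase reporter cells. HIF-1 induced with the hypoxia mimetic 1,10-phenanthroline at 10 μM. Compounds from 10 mM isopropanol stocks, tested up to 30 μM. HIF-1 activity read as luciferase activity.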

[7] = biological target: T1, Hypoxia inducible factors; HIF-1-alpha, HIF-2-alpha; assay: Inhibition of hypoxia-induced HIF1 activation in human T47D cells by reporter gene assay; type: cell-based; procedure, shortened: as §2

Structure (SMILES) | IC50 [1] | IC50 [2] | IC50 [3] | IC50 [4] | IC50 [5] | IC50 [6] | IC50 [7]
C[C@H]1CC[C@@H]2OC(C)(C)C(=O)CC[C@@]2(C)[C@@]12O[C@H]([C@@]1(C)CC[C@@H]3OC(C)(C)C(=O)CC[C@]31C)C[C@H]2O | > 30 µM | > 30 µM | > 30 µM | > 30 µM | > 30 µM | > 30 µM | > 30 µM
C=C1CC[C@@H]2OC(C)(C)[C@H](O)CC[C@@]2(C)[C@@H]1CC[C@]1(O)[C@@H](C)CC[C@@H]2OC(C)(C)C(=O)CC[C@]21C | > 30 µM | > 30 µM | > 30 µM | > 30 µM | > 30 µM | > 30 µM | 25 µM
C=C1CC[C@@H]2OC(C)(C)[C@H](OC(C)=O)CC[C@@]2(C)[C@@H]1CC[C@]1(O)[C@@H](C)CC[C@@H]2OC(C)(C)C(=O)CC[C@]21C | > 30 µM | > 30 µM | > 30 µM | 22 µM | > 30 µM | > 30 µM | 20 µM
CC1=C(CCC2=C(C)C(=O)C(O)=C3C(C)(C)C(=O)CC[C@]23C)[C@]2(C)CCC(=O)C(C)(C)O[C@H]2CC1 [10,11-DIHYDROSODWANONE B] | > 30 µM | > 30 µM | > 30 µM | > 30 µM | > 30 µM | 30 µM | 20 µM
CC1=C(CC[C@H]2[C@]3(C)CCC(=O)C(C)(C)O[C@H]3CC[C@]2(C)O)[C@@]2(C)CCC(=O)C(C)(C)C2=C(O)C1=O [SODWANONE A] | > 30 µM | > 30 µM | > 30 µM | > 30 µM | > 30 µM | > 30 µM | 20 µM
CC1=C(CC[C@@H]2[C@H](C)CC[C@@H]3OC(C)(C)C(=O)CC[C@]32C)[C@@]2(C)CCC(=O)C(C)(C)C2=C(O)C1=O [SODWANONE B] | > 30 µM | > 30 µM | > 30 µM | > 30 µM | > 30 µM | > 30 µM | > 30 µM
CC1=C(CCC2=C(C)CC[C@@H]3OC(C)(C)[C@H](O)CC[C@@]23C)[C@]2(C)CCC(=O)C(C)(C)O[C@H]2CC1 [SODWANONE T] | > 30 µM | > 30 µM | > 30 µM | > 30 µM | > 30 µM | 20 µM | 20 µM
CC1=C(CCC23CCC(=O)C(C)(C)C2=C(O)C(=O)C(C)=C3C)[C@]2(C)CCC(=O)C(C)(C)O[C@H]2CC1 (stereo partly drawn) [SODWANONE U] | > 30 µM | > 30 µM | > 30 µM | > 30 µM | > 30 µM | > 30 µM | > 30 µM
C[C@H]1CC[C@@H]2OC(C)(C)[C@@H](O)CC=C2[C@@]1(C)CC[C@]1(C)[C@@H](C)CC[C@@H]2OC(C)(C)[C@@]3(O)CC[C@]21O3 [SODWANONE V] | > 30 µM | 15 µM | 23 µM | > 30 µM | > 30 µM | 15 µM | 15 µM
CC(C)C(=O)CC[C@@]1(C)[C@@H]2CC[C@H](C)[C@@]1(CC[C@@]1(C)C3=CC[C@@H](O)C(C)(C)O[C@@H]3CC[C@H]1C)O2 [SODWANONE W] | > 30 µM | – | > 30 µM | > 30 µM | > 30 µM | – | > 30 µM
C[C@H]1CC[C@@H]2OC(C)(C)C(=O)CC[C@@]2(C)[C@]12CC[C@@H]([C@@]1(C)CC[C@@H]3OC(C)(C)C(=O)CC[C@]31C)O2 [YARDENONE] | > 30 µM | – | > 30 µM | > 30 µM | > 30 µM | – | > 30 µM
